Consider 21 compounds from ChEMBL document CHEMBL1137671, “Synthesis of 1-(2,6-dichlorophenyl)-3-methylene-1,3-dihydro-indol-2-one derivatives and in vitro anticancer evaluation against SW620 colon cancer cell line” (Eur J Med Chem, 2009).

In brackets after ≈: the same amount, converted by molar mass.

A short description of assay [1]: Inhibition of FGFR autophosphorylation.
For another assay, the system named is SW-620. As to the kind of experiment: Cytotoxicity against human SW620 cells after 3 days by MTT assay. As to conditions: SW-620, 72 h, read-out: ED50 (the source's name). The class given is functional. A digest of the protocol: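 SW620 human colon cancer cells seeded at 10,000 per well and exposed to 1-100 µM for 72 h in a CO₂ incubator, with untreated controls. Then 125 µg MTT per well for 3 h, followed by lysis in 10% SDS-0.01 N HCl. Absorbance was read at 540 nm. % cytotoxicity = (1 − (treated − blank)/control) × 100.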
Background: Tetrazolium assays rely on reduction of a dye to a coloured formazan, in cell work by metabolically active cells.

In general, IC50 refers to the concentration needed to halve the response being measured. Regarding `Cc1c[nH]c(/C=C2\C(=O)Nc3ccccc32)c1CCC(=O)O`, the midpoint of inhibition in assay [1], the IC50, lay at 10 µM.
Regarding `Cc1ccc2cc(/C=C3/C(=O)N(c4c(Cl)cccc4Cl)c4ccccc43)c(Cl)nc2c1C`, the EC50 with SW-620 was > 100 µg/mL.
Take `COc1ccc(/C=C2/C(=O)N(c3c(Cl)cccc3Cl)c3ccccc32)cc1OC`: in the assay on SW-620, the EC50 came to 50 µg/mL (≈ 117 µM).
As for `O=C1/C(=C/c2ccccc2Cl)c2ccccc2N1c1c(Cl)cccc1Cl`, the EC50 in the assay on SW-620 amounted to 15 µg/mL (≈ 37.4 µM).
Turning to `O=CN1CCN(c2ccc(/C=C3\C(=O)Nc4ccccc43)cc2)CC1`, the IC50 in assay [1] was found to be 10 µM.
On to `O=C1/C(=C/c2ccccc2)c2ccccc2N1c1c(Cl)cccc1Cl`, for which the EC50 in the assay on SW-620 came out at 100 µg/mL (≈ 273 µM).
For `O=C1/C(=C/c2c(Cl)cccc2Cl)c2ccccc2N1c1c(Cl)cccc1Cl`, in the assay on SW-620, the EC50 is > 100 µg/mL.
The same measure, in the same setting: with `O=C1/C(=C/c2cccc(Oc3ccccc3)c2)c2ccccc2N1c1c(Cl)cccc1Cl` the figure was 50 µg/mL (≈ 109 µM); with `O=C1Cc2ccccc2N1c1c(Cl)cccc1Cl`, > 100 µg/mL.
In the case of `Cc1ccc2nc(Cl)c(/C=C3/C(=O)N(c4c(Cl)cccc4Cl)c4ccccc43)cc2c1`, the EC50 with SW-620 was found to be 40 µg/mL (≈ 85.9 µM).
`O=C1/C(=C/c2ccc(F)cc2)c2ccccc2N1c1c(Cl)cccc1Cl`: the EC50 with SW-620 stood at 5 µg/mL (≈ 13 µM).
`O=C1/C(=C/c2cc3ccccc3nc2Cl)c2ccccc2N1c1c(Cl)cccc1Cl`: the EC50 in the assay on SW-620 is 25 µg/mL (≈ 55.3 µM).
Regarding `O=C1/C(=C/c2ccc(Cl)cc2)c2ccccc2N1c1c(Cl)cccc1Cl`, the EC50 in the assay on SW-620 was found to be 100 µg/mL (≈ 250 µM).
As for `O=C1/C(=C/c2cccc(Cl)c2)c2ccccc2N1c1c(Cl)cccc1Cl`, the EC50 in the assay on SW-620 was found to be 50 µg/mL (≈ 125 µM).
On the same count and under the same terms, with `O=C1/C(=C/c2ccc(Cl)cc2Cl)c2ccccc2N1c1c(Cl)cccc1Cl` the figure was 2 µg/mL (≈ 4.6 µM); with `O=C1/C(=C/c2ccc(O)cc2)c2ccccc2N1c1c(Cl)cccc1Cl`, 50 µg/mL (≈ 131 µM).
Consider `O=C1/C(=C/c2ccco2)c2ccccc2N1c1c(Cl)cccc1Cl`, for which the EC50 in the assay with SW-620 is > 100 µg/mL.
The same measure, in the same setting: with `CN(C)c1ccc(/C=C2/C(=O)N(c3c(Cl)cccc3Cl)c3ccccc32)cc1` the figure was > 100 µg/mL; with `O=C1/C(=C\c2cccc3ccccc23)c2ccccc2N1c1c(Cl)cccc1Cl`, > 100 µg/mL; with `O=C1/C(=C/c2ccccc2[N+](=O)[O-])c2ccccc2N1c1c(Cl)cccc1Cl`, 90 µg/mL (≈ 219 µM).
`COc1ccc(/C=C2/C(=O)N(c3c(Cl)cccc3Cl)c3ccccc32)cc1`: the EC50 in the assay with SW-620 was > 100 µg/mL.
